Source: ChEMBL document CHEMBL5053511, “Discovery of a Novel BCL-XL PROTAC Degrader with Enhanced BCL-2 Inhibition” (J Med Chem, 2021)
Activity calls are given as the source filed them. The rule behind the calls is not given here.

Assays:
[1] = target: T1, von Hippel-Lindau disease tumor suppressor/Bcl-2-like protein 1 (Homo sapiens, UniProt Q07817+P40337); test: Protac activity at VHL/BCL-XL in human MOLT-4 cells assessed as induction of BCL-XL degradation at 10 uM pretreated with VHL-032 followed by compound treatement measured after 12 hrs by Western blot analysis; format: cell-based
Summary of the method: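 MOLT-4 cells were pretreated with 10 µM VHL-032 or 1 µM MG-132, followed by 12 h compound treatment. BCL-XL and β-actin were immunoblotted; blots representative of three experiments.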
Target sequence in this assay (P40337 whole entry, looked up): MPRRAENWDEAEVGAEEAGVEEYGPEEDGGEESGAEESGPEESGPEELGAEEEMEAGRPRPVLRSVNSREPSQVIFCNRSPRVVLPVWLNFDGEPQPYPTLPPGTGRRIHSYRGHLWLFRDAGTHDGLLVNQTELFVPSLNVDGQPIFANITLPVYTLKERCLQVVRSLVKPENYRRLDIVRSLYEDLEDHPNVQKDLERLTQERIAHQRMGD
Target sequence in this assay (Q07817 whole entry, looked up): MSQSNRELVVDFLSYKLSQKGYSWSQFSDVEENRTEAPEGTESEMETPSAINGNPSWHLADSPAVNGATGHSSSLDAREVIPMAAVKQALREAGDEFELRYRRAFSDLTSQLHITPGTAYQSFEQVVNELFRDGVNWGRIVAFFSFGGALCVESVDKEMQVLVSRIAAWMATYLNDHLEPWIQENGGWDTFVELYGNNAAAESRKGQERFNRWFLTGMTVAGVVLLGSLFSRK

[2] = target: T1, von Hippel-Lindau disease tumor suppressor/Bcl-2-like protein 1; test: Protac activity at VHL/BCL-XL in human MOLT-4 cells assessed as induction of BCL-XL degradation at 100 nM measured up to 72 hrs by Western blot analysis; format: cell-based
Summary of the method: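 MOLT-4 cells were treated with 100 nM for a series of times. For washout, cells were treated for 16 h and sampled at times after compound removal. BCL-XL and β-actin were immunoblotted.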
Target sequence in this assay (P40337 whole entry, looked up): as the sequence (P40337 whole entry, looked up) above
Target sequence in this assay (Q07817 whole entry, looked up): as the sequence (Q07817 whole entry, looked up) above

Platelet = test: Cytotoxicity against platelets in human PRP assessed as reduction in cell viability measured after 48 hrs by MTS assay; format: cell-based
Summary of the method: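 Washed human platelets from PRP were kept in HEPES Tyrode's buffer with 1 µM PGE1 and 0.2 units/mL apyrase at 2×10^8/mL.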

[3] = target: T1, von Hippel-Lindau disease tumor suppressor/Bcl-2-like protein 1; test: Protac activity at VHL/BCL-XL in human RS4-11 cells assessed as decrease in BCL-XL protein level by densitometric analysis; format: cell-based
Summary of the method: (§1)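 MOLT-4 or RS4;11 cells were treated at a range of concentrations for 16 h. BCL-XL was immunoblotted with β-actin loading control, and band densitometry was normalised to β-actin. Mean ± SD of three independent experiments in triplicate.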
Target sequence in this assay (Q07817 whole entry): as the sequence (Q07817 whole entry, looked up) above
Target sequence in this assay (P40337 whole entry): as the sequence (P40337 whole entry, looked up) above

[4] = target: T1, von Hippel-Lindau disease tumor suppressor/Bcl-2-like protein 1; test: Protac activity at VHL/BCL-XL in human MOLT-4 cells assessed as decrease in BCL-XL protein level by densitometric analysis; format: cell-based; summary of the method: as §1
Target sequence in this assay (Q07817 whole entry): as the sequence (Q07817 whole entry, looked up) above
Target sequence in this assay (P40337 whole entry): as the sequence (P40337 whole entry, looked up) above

RS4-11 [5] = test: Cytotoxicity against human RS4-11 cells assessed as reduction in cell viability measured after 48 hrs by MTS assay; format: functional, cell-based; details: RS4-11, 48 h
MOLT-4 [6] = test: Cytotoxicity against human MOLT-4 cells assessed as reduction in cell viability measured after 48 hrs by MTS assay; format: functional, cell-based; details: MOLT-4, 48 h
MOLT-4 [7] = test: Induction of apoptosis in human MOLT-4 cells assessed as […] in cleaved caspase-3 level at up to 1000 nM measured after 16 hrs by immunoblotting analysis; format: functional, cell-based
Summary of the method: (§2)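 MOLT-4 cells were treated at a range of concentrations for 16 h. Lysates were immunoblotted for cleaved and full caspase-3, cleaved and full PARP, and β-actin; blots representative of three experiments.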

MOLT-4 [8] = test: Induction of apoptosis in human MOLT-4 cells assessed as […] in full caspase-3 level at up to 1000 nM measured after 16 hrs by immunoblotting analysis; format: functional, cell-based; summary of the method: as §2
MOLT-4 [9] = test: Induction of apoptosis in human MOLT-4 cells assessed as late apoptotic cells at 10 nM measured after 48 hrs by annexinV-FITC/propidium iodide staining based flow cytometry (reference value: 1%); format: functional
MOLT-4 [10] = test: Induction of apoptosis in human MOLT-4 cells assessed as late apoptotic cells at 10 nM measured after 48 hrs in presence of QVD by annexinV-FITC/propidium iodide staining based flow cytometry (reference value: 1%); format: functional
Bcl-2-like protein 1 = Bcl-2-like protein 1 (Homo sapiens, UniProt Q07817); test: Displacement of biotin-tagged LWAAQRYGRELRRMSDEFEGSFKGL from human BCL-XL expressed in Escherichia coli measured after 2 hrs by AlphaScreen assay
Bcl-2-like protein 1, sequence (Q07817 whole entry): as the sequence (Q07817 whole entry, looked up) above
Summary of the method: (§3)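 AlphaScreen displacement, run with or without VCB. Anti-His acceptor beads were added for 1 h at room temperature, then streptavidin donor beads for 30 min in the dark. Ki was fitted by one-site competitive model from peptide concentration and measured Kd values; reported as mean ± SD of at least two experiments in triplicate.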

[11] = target: Apoptosis regulator Bcl-2 (Homo sapiens, UniProt P10415); test: Displacement of biotin-tagged MRPEPATIAQELRRIGDEFNA from C-terminal His-tagged human BCL-2 (1` to 211 residues) expressed in Escherichia coli measured after 2 hrs by AlphaScreen assay; summary of the method: as §3
Apoptosis regulator Bcl-2, sequence (P10415 whole entry, the tested form may be a part): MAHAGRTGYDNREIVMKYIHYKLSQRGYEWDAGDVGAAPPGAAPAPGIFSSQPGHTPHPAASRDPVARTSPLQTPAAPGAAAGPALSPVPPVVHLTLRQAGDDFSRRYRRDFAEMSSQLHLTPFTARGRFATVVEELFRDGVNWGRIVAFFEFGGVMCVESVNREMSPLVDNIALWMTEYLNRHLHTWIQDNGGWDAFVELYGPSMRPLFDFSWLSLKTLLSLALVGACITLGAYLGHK

[12] = Binding affinity to C-terminal His-tagged human BCL-2 (1 to 211 residues) expressed in Escherichia coli/recombinant human VHL (54 to end residues) fused to human N-terminal GST-tagged elongin-C/elongin -B/N-terminal His-tagged CUL2/Rbx1 expressed in baculovirus infected Sf21 insect cells measured after 2 hrs by AlphaScreen assay
Summary of the method: as §3, with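 “VCB. Biotin-Bim (80 nM, for BCL-2) or biotin-Bad (16 nM, for BCL-XL) was combined with serially diluted compound and 6×His protein in 25 mM HEPES pH 7.5, 100 mM NaCl, 0.1% BSA, 0.005% Tween 20.” for “VCB.”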

[13] = target: T1, von Hippel-Lindau disease tumor suppressor/Bcl-2-like protein 1; test: Binding affinity to Halo-tagged VHL/HiBiT-tagged BCL-XL (unknown origin) expressed in HEK293T cells assessed as ternary complex formation at up to 100000 nM measured after 6 hrs by NanoBRET assay; format: cell-based
Summary of the method: (§4)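 NanoBRET in live HEK 293T cells. Cells were transfected with HaloTag-VHL (1 µg), HiBit-BCL-XL or HiBit-BCL-2 (10 ng) and LgBit (10 ng). After 24 h they were seeded at 2×10^4 per well in Opti-MEM with 4% FBS, with or without HaloTag 618 ligand, and held overnight. Serial compound doses were given for 6 h at 37 °C, then Nano-Glo substrate was added and mBRET ratios read. Mean ± s.e.m. of two experiments in triplicate.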
Target sequence in this assay (P40337 whole entry, looked up): as the sequence (P40337 whole entry, looked up) above
Target sequence in this assay (Q07817 whole entry, looked up): as the sequence (Q07817 whole entry, looked up) above

[14] = target: T2, von Hippel-Lindau disease tumor suppressor/Apoptosis regulator Bcl-2 (Homo sapiens) (UniProt P10415+P40337); test: Binding affinity to Halo-tagged VHL/HiBiT-tagged BCL-2 (unknown origin) expressed in HEK293T cells assessed as ternary complex formation at up to 100000 nM measured after 6 hrs by NanoBRET assay; format: cell-based; summary of the method: as §4
T2 sequence (P10415 whole entry, looked up): as the sequence (P10415 whole entry, the tested form may be a part) above
T2 sequence (P40337 whole entry, looked up): as the sequence (P40337 whole entry, looked up) above

RS4-11 [15] = test: Cytotoxicity against human RS4-11 cells assessed as reduction in cell viability measured after 48 hrs in presence of VHL-032 by MTS assay; format: functional, cell-based; details: RS4-11, 48 h
Summary of the method: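 RS4;11 cells were pretreated with 10 µM VHL-032, then exposed to compound for 48 h. Viability was read by MTS; three independent experiments in triplicate.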

[16] = target: T1, von Hippel-Lindau disease tumor suppressor/Bcl-2-like protein 1; test: Binding affinity to VHL/ BCL-XL in human RS4-11 cells assessed as ternary complex formation at up to 300 nM measured after 12 hrs by immunoprecipitation assay; format: cell-based
Target sequence in this assay (P40337 whole entry, looked up): as above
Target sequence in this assay (Q07817 whole entry, looked up): as the sequence (Q07817 whole entry, looked up) above

[17] = target: T2, von Hippel-Lindau disease tumor suppressor/Apoptosis regulator Bcl-2 (Homo sapiens); test: Binding affinity to VHL/BCL-2 in human RS4-11 cells assessed as ternary complex formation at up to 300 nM measured after 12 hrs by immunoprecipitation assay; format: cell-based
[18] = target: T1, von Hippel-Lindau disease tumor suppressor/Bcl-2-like protein 1; test: Binding affinity to VHL/ BCL-XL in human RS4-11 cells assessed as ternary complex formation at up to 300 nM measured after 12 hrs in presence of VHL-032 by immunoprecipitation assay; format: cell-based
Target sequence in this assay (P40337 whole entry, looked up): as the sequence (P40337 whole entry, looked up) above
Target sequence in this assay (Q07817 whole entry, looked up): as the sequence (Q07817 whole entry, looked up) above

[19] = target: T2, von Hippel-Lindau disease tumor suppressor/Apoptosis regulator Bcl-2 (Homo sapiens); test: Binding affinity to VHL/BCL-2 in human RS4-11 cells assessed as ternary complex formation at up to 300 nM measured after 12 hrs in presence of VHL-032 by immunoprecipitation assay; format: cell-based

Cc1ncsc1-c1ccc([C@H](C)NC(=O)[C@@H]2C[C@@H](O)CN2C(=O)[C@@H](NC(=O)CCCCCCCCC(=O)NC[C@]2(C)CCC(c3ccc(Cl)cc3)=C(CN3CCN(c4ccc(C(=O)NS(=O)(=O)c5ccc(N[C@H](CCN6CCOCC6)CSc6ccccc6)c(S(=O)(=O)C(F)(F)F)c5)cc4)CC3)C2)C(C)(C)C)cc1
Activity [1]: inactive
Activity [2]: Active
IC50 (Platelet): 950 nM
DC50 [3]: 11.6 nM
DC50 [4]: 14.3 nM
IC50 (RS4-11 [5]): 11.3 nM
IC50 (MOLT-4 [6]): 15.9 nM
Activity (MOLT-4 [7]): Active
Activity (MOLT-4 [8]): Active
Activity (MOLT-4 [9]): 21%
Activity (MOLT-4 [10]): 13%
Ki (Bcl-2-like protein 1): 2.59 nM
Kd [11]: 1.22 nM
Kd [12]: 0.53 nM
Activity [13]: Active
Activity [14]: Active
IC50 (RS4-11 [15]): 209 nM
Activity [16]: Active
Activity [17]: Active
Activity [18]: inactive
Activity [19]: inactive
